# The source made the active and inactive calls.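 The calls were made as follows: active = fitted AC50 at or under twice the sample's top valid tested dose, with viability loss; inconclusive = flat curve with 30 to 70% viability loss, or poor fit; inactive = the rest, including shifts toward viability gain.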
# Test system: A375 melanoma viability, CellTiter-Glo ATP luminescence, 24 h
# Assay: cytotoxicity in MITF-independent A375 cells – cell-based, CellTiter-Glo luminescence, dry powder, set 3, counter-screen for MITF inhibitor project, dose response (AID 624324)
# Details: not given
# Method in brief: (§1)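 assay system = A375 melanoma cells, MITF-independent | quantity = 3000 A375 cells seeded per well | incubation = 24 h exposure at 37 °C, 5 min detection at RT | measured by = ATP luminescence, CellTiter-Glo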
row,SMILES,AC50
1,COc1ccc(C2=C(NC(=O)c3cccc(OC)c3)C(=O)c3ccccc3C2=O)cc1,27.2 µM
2,C=CCNC1=C(NC(=O)c2ccccc2)C(=O)c2ccccc2C1=O,> 70 µM (inactive)
3,COc1ccc(C2=C(N)C(=O)c3ccccc3C2=O)cc1,> 70 µM (inactive)
4,O=C1C(NCCCN2CCOCC2)=C(Nc2ccccc2)C(=O)c2ccccc21,> 70 µM (inactive)
5,CCN1CCN(C2=C(NC(=O)c3ccc(Br)cc3)C(=O)c3ccccc3C2=O)CC1,18.4 µM
6,O=C(NC1=C(c2ccc(OC(F)(F)F)cc2)C(=O)c2ccccc2C1=O)c1ccccc1F,36.6 µM
7,CCN(CC)CCCNC1=C(N(C)C(C)=O)C(=O)c2ccccc2C1=O,6.19 µM
8,CC(=O)NC1=C(c2cccc(Cl)c2)C(=O)c2ccccc2C1=O,9.51 µM
9,CC(=O)N(C)C1=C(N2CCN(C)CC2)C(=O)c2ccccc2C1=O,15.6 µM
10,COc1ccc(C(=O)NC2=C(c3ccccc3)C(=O)c3ccccc3C2=O)cc1,24.8 µM
11,O=C(NC1=C(N2CCOCC2)C(=O)c2ccccc2C1=O)c1ccccc1,26.9 µM
12,O=C1C(NS(=O)(=O)c2ccccc2)=C(N2CCOCC2)C(=O)c2ccccc21,13.8 µM
13,O=C1C=C(Nc2ccccc2)C(=O)c2ccccc21,13.9 µM
14,C=CCNC1=C(NCCCN(CC)CC)C(=O)c2ccccc2C1=O,22 µM
15,COc1ccc(C2=C(NC(=O)c3ccccc3OC)C(=O)c3ccccc3C2=O)cc1,25.5 µM
16,COc1cccc(C2=C(NC(=O)c3ccccc3)C(=O)c3ccccc3C2=O)c1,16.2 µM
17,O=C1C(Nc2ccccc2)=C(N2CCN(c3ccccc3)CC2)C(=O)c2ccccc21,> 70 µM (inactive)
18,Cc1nc2ccccc2n1/N=C/c1ccc([N+](=O)[O-])s1,> 70 µM (inactive)
19,O=C1C(NS(=O)(=O)c2ccc(Br)cc2)=C(N2CCOCC2)C(=O)c2ccccc21,> 70 µM (inactive)
20,C=CCNC1=C(N2CCN(C)CC2)C(=O)c2ccccc2C1=O,20.9 µM
21,CCN1CCN(C2=C(N(C)C(C)=O)C(=O)c3ccccc3C2=O)CC1,15.2 µM

row,SMILES,AC50
1,O=C1C(NS(=O)(=O)c2ccc(Br)cc2)=C(c2ccccc2)C(=O)c2ccccc21,> 70 µM (inactive)
2,O=C1C(NS(=O)(=O)c2ccc(Br)s2)=C(N2CCCCC2)C(=O)c2ccccc21,> 70 µM (inactive)
3,CC(=O)N(C)C1=C(N2CCCCC2)C(=O)c2ccccc2C1=O,29.1 µM
4,COc1ccc(C2=C(NC(C)=O)C(=O)c3ccccc3C2=O)cc1,13.3 µM
5,CCN1CCN(C2=C(NS(=O)(=O)c3ccc(Br)s3)C(=O)c3ccccc3C2=O)CC1,> 70 µM (inactive)
6,O=C(NC1=C(c2ccccc2)C(=O)c2ccccc2C1=O)c1ccccc1,27.9 µM
7,COc1cccc(-c2cc(C(=O)NC3=C(Cl)C(=O)c4ccccc4C3=O)ccc2OC)c1,> 70 µM (inactive)
8,O=C(NC1=C(N2CCCCC2)C(=O)c2ccccc2C1=O)c1ccccc1,> 70 µM (inactive)
9,O=C1C(NS(=O)(=O)c2ccc(Br)cc2)=C(c2ccc(OC(F)(F)F)cc2)C(=O)c2ccccc21,> 70 µM (inactive)
10,C[C@@H](NC1=C(Nc2ccccc2)C(=O)c2ccccc2C1=O)c1ccccc1,> 70 µM (inactive)
11,CC(=O)NC1=C(c2ccc3c(c2)oc2ccccc23)C(=O)c2ccccc2C1=O,24.7 µM
12,O=C(CNc1cccc2ccccc12)N/N=C/c1ccc([N+](=O)[O-])o1,> 70 µM (inactive)
13,O=C(NC1=C(N2CCCCC2)C(=O)c2ccccc2C1=O)c1ccc(Br)cc1,> 70 µM (inactive)
14,O=C1C(NS(=O)(=O)c2cccs2)=C(N2CCCCC2)C(=O)c2ccccc21,> 70 µM (inactive)
15,CCN1CCN(C2=C(NS(=O)(=O)c3ccc(Br)cc3)C(=O)c3ccccc3C2=O)CC1,> 70 µM (inactive)
16,COc1ccc(C(=O)NC2=C(c3ccc(OC)cc3)C(=O)c3ccccc3C2=O)cc1,14.9 µM
17,O=C1C(Nc2ccccc2)=C(N2CCSCC2)C(=O)c2ccccc21,> 70 µM (inactive)
18,C=CCNC1=C(NS(=O)(=O)c2ccc(Br)cc2)C(=O)c2ccccc2C1=O,> 70 µM (inactive)
19,CCN1CCN(C2=C(NC(=O)c3ccccc3)C(=O)c3ccccc3C2=O)CC1,25 µM
20,O=C1C(NS(=O)(=O)c2ccc(Br)s2)=C(N2CCSCC2)C(=O)c2ccccc21,> 70 µM (inactive)
21,CN1CCN(C2=C(NC(=O)c3ccccc3)C(=O)c3ccccc3C2=O)CC1,13.6 µM

row,SMILES,AC50
1,C=CCNC1=C(NS(=O)(=O)c2cccs2)C(=O)c2ccccc2C1=O,> 70 µM (inactive)
2,O=C1C(Nc2ccccc2)=C(N2CCOCC2)C(=O)c2ccccc21,> 70 µM (inactive)
3,C=CCNC1=C(N2CCN(CC)CC2)C(=O)c2ccccc2C1=O,15.7 µM
4,C=CCNC1=C(Nc2ccccc2)C(=O)c2ccccc2C1=O,> 70 µM (inactive)
5,C=CCNC1=C(N2CCOCC2)C(=O)c2ccccc2C1=O,22.8 µM
6,CC(=O)N(C)C1=C(N2CCOCC2)C(=O)c2ccccc2C1=O,32.9 µM
7,C=CCNC1=C(N2CCSCC2)C(=O)c2ccccc2C1=O,11.3 µM
8,CC(=O)NC1=C(c2ccc(Cl)cc2)C(=O)c2ccccc2C1=O,10.4 µM
9,O=C(NC1=C(c2ccc(OC(F)(F)F)cc2)C(=O)c2ccccc2C1=O)c1ccccc1,23.6 µM
10,CC(=O)NC1=C(c2ccccc2)C(=O)c2ccccc2C1=O,12.1 µM
11,C=CCNC1=C(NCCN(CC)CC)C(=O)c2ccccc2C1=O,35.2 µM
12,O=C1C(NS(=O)(=O)c2cccs2)=C(N2CCOCC2)C(=O)c2ccccc21,> 70 µM (inactive)
13,CN1CCN(C2=C(Nc3ccccc3)C(=O)c3ccccc3C2=O)CC1,27.2 µM
14,COc1ccc(C2=C(NC(=O)c3ccc(Cl)cc3)C(=O)c3ccccc3C2=O)cc1,27.7 µM
15,CC1CCN(CC(CS(=O)(=O)c2ccc([N+](=O)[O-])cc2)N2CCC(C)CC2)CC1 (configuration not stated),> 70 µM (inactive)
16,O=C(NC1=C(c2ccc(OC(F)(F)F)cc2)C(=O)c2ccccc2C1=O)c1ccco1,28 µM
17,NC1=CC(=O)c2ccccc2C1=O,> 70 µM (inactive)
18,O=C1C(Nc2ccccc2)=C(NS(=O)(=O)c2ccccc2[N+](=O)[O-])C(=O)c2ccccc21,> 70 µM (inactive)
19,O=C(NC1=C(N2CCSCC2)C(=O)c2ccccc2C1=O)c1ccc(Br)cc1,> 70 µM (inactive)
20,COc1ccc(C2=C(NC(=O)c3cccc(Cl)c3)C(=O)c3ccccc3C2=O)cc1,16.8 µM
21,COc1ccc(C(=O)NC2=C(c3ccc(OC(F)(F)F)cc3)C(=O)c3ccccc3C2=O)cc1,32.2 µM

row,SMILES,AC50
1,C=CCNC1=C(N2CCCCC2)C(=O)c2ccccc2C1=O,19.6 µM
2,C=CCNC1=C(Cl)C(=O)c2ccccc2C1=O,> 70 µM (inactive)
3,O=C1C(NS(=O)(=O)c2ccc(Br)s2)=C(N2CCOCC2)C(=O)c2ccccc21,> 70 µM (inactive)
4,O=C(NC1=C(Cl)C(=O)c2ccccc2C1=O)c1ccccc1,29.9 µM
5,CN1CCN(C2=C(NS(=O)(=O)c3ccc(Br)s3)C(=O)c3ccccc3C2=O)CC1,> 70 µM (inactive)
6,CCN1CCN(C2=C(NS(=O)(=O)c3cccs3)C(=O)c3ccccc3C2=O)CC1,> 70 µM (inactive)
7,O=C1C(NS(=O)(=O)c2ccc(Br)cc2)=C(N2CCSCC2)C(=O)c2ccccc21,> 70 µM (inactive)
8,O=C1C(NS(=O)(=O)c2ccc(Br)cc2)=C(N2CCCCC2)C(=O)c2ccccc21,> 70 µM (inactive)
9,CCN(CC)CCCCNC1=C(Nc2ccccc2)C(=O)c2ccccc2C1=O,> 70 µM (inactive)
10,O=C(NC1=C(c2ccccc2)C(=O)c2ccccc2C1=O)c1ccco1,13.8 µM
11,COc1ccc(C2=C(NC(=O)c3ccccc3Cl)C(=O)c3ccccc3C2=O)cc1,12.2 µM
12,Cc1ccc(C(=O)NC2=C(c3ccc(OC(F)(F)F)cc3)C(=O)c3ccccc3C2=O)o1,30.4 µM
13,C=CCNC1=C(N(C)C(C)=O)C(=O)c2ccccc2C1=O,9.29 µM
14,O=C(NC1=C(c2ccccc2)C(=O)c2ccccc2C1=O)c1ccc(Br)cc1,26.4 µM
15,Cc1ccc(C(=O)NC2=C(c3ccccc3)C(=O)c3ccccc3C2=O)o1,16 µM
16,O=C1C(NS(=O)(=O)c2ccccc2)=C(N2CCCCC2)C(=O)c2ccccc21,> 70 µM (inactive)
17,CCN(CC)CCNC1=C(Nc2ccccc2)C(=O)c2ccccc2C1=O,> 70 µM (inactive)
18,CN1CCN(C2=C(NC(=O)c3ccc(Br)cc3)C(=O)c3ccccc3C2=O)CC1,15.2 µM
19,NC1=C(NC(=O)c2ccccc2)C(=O)c2ccccc2C1=O,> 70 µM (inactive)
20,COC1=C(NS(=O)(=O)c2ccccc2)C(=O)c2ccccc2C1=O,> 70 µM (inactive)

# Test system: not listed separately
# Assay: as above
# Details: A375 melanoma viability, CellTiter-Glo ATP luminescence, 24 h; at 35 µM (top of the series)
# Method in brief: as §1
row,SMILES,"activity change, negative = viability loss"
1,NC1=C(c2ccc(OC(F)(F)F)cc2)C(=O)c2ccccc2C1=O,-5.51% (inactive)
2,C=CCNC1=C(NCC=C)C(=O)c2ccccc2C1=O,1.61% (inactive)
3,CN1CCN(C2=C(NS(=O)(=O)c3cccs3)C(=O)c3ccccc3C2=O)CC1,12.4% (inactive)
4,CN1CCN(C2=C(NS(=O)(=O)c3ccc(Br)cc3)C(=O)c3ccccc3C2=O)CC1,1% (inactive)
5,O=C(NC1=C(N2CCN(c3ccccc3)CC2)C(=O)c2ccccc2C1=O)c1ccccc1,-7.51% (inactive)
6,O=C1C(NS(=O)(=O)c2ccc(Br)cc2)=C(N2CCN(c3ccccc3)CC2)C(=O)c2ccccc21,0.602% (inactive)
7,NC1=C(c2ccccc2)C(=O)c2ccccc2C1=O,-6.89% (inactive)
8,COc1ccc(C2=C(NC(=O)c3ccc(OC)cc3-c3cccc(OC)c3)C(=O)c3ccccc3C2=O)cc1,4.86% (inactive)
9,C=CCNC1=C(NCCCN2CCOCC2)C(=O)c2ccccc2C1=O,1.84% (inactive)
